Bioassay records deposited in PubChem BioAssay by several laboratories.
Compounds with a hit are over-represented: about 2% of the library has one in this group of screens.
zfTRPN1 agonist – agonists of zebrafish TRPN1 channel; HEK293 zebrafish TRPN1-YFP, Fluo-8 calcium fluorescence; 100% = response to 87 µM carbachol; activation, % at 3 µM; 220,000 tested, 0.18% active;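 active means activation above its plate's cutoff, the mean activation of test wells on that plate plus 3 SD, cut at about 19% in these data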;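 further: 0% = DMSO alone and 100% = 87 µM carbachol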
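System: zebrafish TRPN1-YFP in HEK293 cells / Dosing: 3 µM single point / Timing: dye loading 1 h at 37 °C, then 30 min room temperature / Signal: Fluo-8 calcium fluorescence, excitation 470-495 nm, emission 515-575 nm / Read-out basis: percent activation from peak over basal fluorescence ratio, control-normalized / Control set: high carbachol 87 µM, low DMSO alone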
GPR7 antagonist – antagonists of human GPR7 (neuropeptides B/W receptor 1); P48145; inhibition, % at 4.4 µM; 290,000 tested, 1.1% active; GPR7-expressing cells, fluorescence antagonist assay; in the data active means inhibition above about 16%, passing the limit was not always enough;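 further: cells stimulated with the agonist NPW; 0% = agonist with vehicle and 100% = vehicle without agonist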
Target sequence (P48145 whole entry, looked up): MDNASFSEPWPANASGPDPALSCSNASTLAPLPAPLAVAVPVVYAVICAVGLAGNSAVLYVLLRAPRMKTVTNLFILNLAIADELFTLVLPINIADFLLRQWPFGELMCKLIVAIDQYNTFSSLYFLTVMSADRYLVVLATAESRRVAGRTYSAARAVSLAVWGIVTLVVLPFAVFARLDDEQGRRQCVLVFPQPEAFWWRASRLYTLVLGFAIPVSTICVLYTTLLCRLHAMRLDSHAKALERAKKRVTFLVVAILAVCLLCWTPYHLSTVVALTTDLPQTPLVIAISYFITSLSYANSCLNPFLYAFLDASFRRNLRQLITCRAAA
CRFR2-BP ag – agonists of human CRF-binding protein/CRF-R2 receptor complex. HEK293 CRF-R2/CRF-BP, calcium dye fluorescence (FLIPR); percent of saturating CRF peptide response. activation, % at 13.2 µM. 350,000 tested, 0.46% active;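 active means activation of at least 50%, plus an integration ratio under a set limit after plate pattern correction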;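 further: plate controls were neutral control wells without compound for no effect and CRF at EC100 for full effect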
TRPML3 agonist – agonists of human TRPML3 channel. Q8TDD5. HEK293 TRPML3-YFP, Fluo-8 calcium fluorescence; 100% = the carbachol control signal. activation, % at 3 µM. 220,000 tested, 0.29% active;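 active means activation above its plate's cutoff, the mean activation of the plate's test wells plus 3 SD, cut at about 12% in these data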;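 further: 0% = DMSO only wells and 100% = carbachol wells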
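Test system – HEK293 line with stable expression of human TRPML3-YFP channel · Control set – carbachol 87 µM final as high control (100%), DMSO as low control (0%) · Signal – Fluo-8 calcium dye fluorescence, ex 470-495, em 515-575 nm · Incubation – 1-h 37 °C dye load, 5-s basal, 120-s post-compound reads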
CRFR2-BP antag – blocks CRF-induced signaling of the CRF-BP/CRF-R2 complex. HEK293 CRF-R2/CRF-BP, CRF-induced calcium fluorescence. inhibition, % at 11.8 µM. 350,000 tested, 0.59% active;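 active means inhibition of the ligand-induced calcium signal above about 50% at the single tested concentration, limit read from the data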
Numbers without * were called inactive; / = not tested or not shown.

SMILES | zfTRPN1 agonist | GPR7 antagonist | CRFR2-BP ag | TRPML3 agonist | CRFR2-BP antag
Nc1c(C(=O)CSc2nnnn2-c2ccc(O)cc2)c(=O)[nH]c(=O)n1C1CC1 | / | / | 2 | / | 6
O=C(c1ccc(F)cc1)N1CCN2C(=O)c3ccccc3C12c1ccccc1 (configuration not stated) | 1 | -6 | 0 | 0 | -11
Cc1c(/C=N/NC(=O)C(NC(=O)c2ccc3c(c2)OCO3)C(C)C)c2ccccc2n1C (configuration not stated) | -3 | 8 | 96* | 0 | -186
Cc1nn(Cc2ccccc2Cl)c(C)c1NC(=O)c1nc2ncccn2n1 | 0 | -10 | 2 | 0 | 58*
O=c1[nH]c(Nc2ccccc2)cc2ccccc12 | 2 | -1 | 63* | 1 | -43
COc1cccc(C(N)=O)c1OC(=O)Cc1ccccc1F | / | 1 | 1 | / | 0
C/C(CC(C)(C)C1CCCCC1)=N\NC(N)=S | 0 | 37* | -3 | -1 | -26
CCCCC(=O)NNC(=S)NC(=O)c1ccc(C)cc1 | 9 | 9 | 135* | 0 | 49
CCCCCC(=O)N1C[C@H](O)[C@@H](n2cc(C3CC3)nn2)C[C@@H]1c1ccc(Cl)cc1 | / | / | 1 | / | 9
CC1CCC2(CC1)NC(=O)N(CC(=O)c1ccc(CNC(=O)C(C)(C)C)s1)C2=O (configuration not stated) | / | / | -1 | / | 2
CCOc1cccc(C2C(C(=O)c3ccc(C)o3)=C(O)C(=O)N2c2nccs2)c1 (configuration not stated) | 4 | -12 | 159* | 3 | -34
NC(=O)c1cc2ccc(O)cc2oc1=NCc1ccccc1 | 1 | 2 | 319* | 0 | -351
Cc1ccc(C)c(S(=O)(=O)N2CCN(C(=O)c3cncc(Br)c3)CC2)c1 | / | -6 | 1 | / | 0
Oc1cc(-n2cccn2)c(O)cc1-n1cccn1 | -1 | 46* | 0 | 0 | 14
COc1cc(NC(=O)C2=C(C)OCCS2)c(Cl)cc1C(=O)NCCN(C)C | / | -9 | -4 | / | -26
COC1=C/C(=C/c2c(N)n3nc(-c4ccc(C)cc4)sc3nc2=O)C=CC1=O | -1 | 13 | 195* | 0 | -226
Cc1sc2ncnc(Sc3ccccc3C(=O)Nc3ccc(C#N)cc3)c2c1C | 0 | 1 | -4 | 1 | 61*
Cc1ccccc1-c1cc2nc(-c3ccc([N+](=O)[O-])cc3)cc(=O)n2[nH]1 | 0 | -3 | -3 | 1 | 71*
O=C(Nc1ccccc1Oc1cccnc1)C1CCCN(Cc2ccccc2O)C1 (configuration not stated) | / | -3 | -4 | / | 99*
Oc1ccc(Cl)cc1Cc1cc(Cl)ccc1O | 1 | 35* | -1 | -1 | 25
O=C(c1ccc(F)cc1)N1CCN2C(=O)c3ccccc3C12c1ccc(Cl)cc1 (configuration not stated) | 0 | 16* | -1 | 0 | -14
Clc1ncnc2[nH]ccc12 | / | / | 0 | / | 8
c1ccc2c(c1)ccc1[nH]c3c(c12)CCCC3 | / | / | 2 | / | 1
Cc1ccccc1C(=O)Nc1ccnn1C1CCN(Cc2cccnc2)CC1 | / | -8 | -1 | / | -3
CCCCn1c(N)c(N(CCOC)C(=O)c2ccc(S(=O)(=O)N(CC)c3ccccc3)cc2)c(=O)[nH]c1=O | / | / | -1 | / | 8
SMILES | zfTRPN1 agonist | GPR7 antagonist | CRFR2-BP ag | TRPML3 agonist | CRFR2-BP antag
NS(=O)(=O)c1cc(C(=O)OCC(=O)Nc2ccc3c(c2)OCO3)ccc1Cl | / | / | 0 | / | -7
O=C(CCCn1c(=S)[nH]c2ccsc2c1=O)NC1CCCCC1 | / | -5 | -1 | / | -14
CCCN(CC(=O)Nc1ccccc1OC)C(=O)c1ccc2ncsc2c1 | / | / | -1 | / | -6
Cc1ccc(CC(=O)Nc2cccc([N+](=O)[O-])c2)cc1 | -1 | 19* | 2 | 0 | 15
O=C(OCCN1C(=O)c2ccccc2C1=O)c1cccc(OC(F)F)c1 | 0 | -6 | -3 | 0 | 100*
O=C(Nc1cccc(-c2cscn2)c1)C1CCN(Cc2ccc(CO)o2)CC1 | / | -17 | 1 | / | 3
C[C@H](CO)N1C[C@H](C)[C@@H](CN(C)S(=O)(=O)c2cn(C)cn2)Oc2c(NS(=O)(=O)c3ccccc3)cccc2C1=O | / | / | 1 | / | -1
O=C(O)C1=C[C@@H](c2ccc(C(F)(F)F)cc2)C[C@@H](OCCCCO)O1 | / | / | -1 | / | 0
CCn1c(CNc2ccc(Cl)cc2)nnc1SCc1ccc(C)cc1 | 0 | 11 | 0 | 1 | 4
CSc1ccc(/C=C(/NC(=O)c2ccc(C)cc2)C(=O)Nc2cccc(F)c2)cc1 | 1 | -8 | 1 | 1 | 137*
COc1ccc(NC(=S)NCc2cccnc2)cc1 | 0 | -11 | 1 | 1 | 92*
CC(C)/C=C1\CC/C(=C\c2ccc(N(C)C)cc2)C1=O | 22* | -5 | 166* | 8 | -191
Cc1cc(SCC(=O)c2ccc(Cl)cc2)nc(=O)[nH]1 | / | -4 | 1 | / | 81*
COc1ccc(-c2c[n+]3c4n2CCCCC4=C(c2ccccc2)C3)cc1 | -1 | -11 | -4 | 0 | 52*
CC1=C/C(=C(\c2cc(C)c(O)c(Br)c2)c2ccccc2S(=O)(=O)O)C=C(Br)C1=O | / | -8 | 4 | / | 7
CC(C)Cn1c(N)c(C(=O)COC(=O)c2cc(F)cc(F)c2)c(=O)n(C)c1=O | 4 | 18* | 0 | 3 | -22
COc1ccc(S(=O)(=O)Nc2ccccc2C(=O)Nc2nc(-c3ccc(F)cc3)cs2)cc1OC | 14 | 16 | 48 | 8 | 47
COc1ccc(-c2nn(-c3ccccc3C)cc2CNCc2cccnc2)cc1F | 1 | 1 | 2 | 1 | 73*
Cc1nn(C)cc1S(=O)(=O)N1CCN(c2ccccc2)CC1 | / | 2 | 0 | / | 2
CCCCn1c(N)c(N(Cc2ccccc2OC)C(=O)C(C)Oc2ccc(Br)cc2)c(=O)[nH]c1=O (configuration not stated) | / | / | 0 | / | -3
Cc1ccc(-c2csc3nnc(SCC(=O)N4CCN(Cc5ccccc5)CC4)n23)cc1 | 2 | -6 | -5 | -1 | 66*
Cc1nnc(SCC(=O)N(C)c2c(N)n(Cc3ccccc3)c(=O)[nH]c2=O)n1Cc1ccccc1 | 0 | -14 | 2 | 1 | 81*
COc1ccc(CN(CC(=O)NC(C)C)C(=O)CCC(=O)Nc2nccs2)cc1 | / | -3 | -1 | / | 2
CCC(C)c1ccc(NC(=O)c2[nH]c(C)c(C(C)=O)c2C)cc1 (configuration not stated) | / | -9 | 1 | / | -15
COc1ccccc1NC(=O)c1ccc2c(c1)N(CC#N)C(=O)C(C)(C)O2 | / | 3 | -2 | / | 13
CCN(CCO)Cc1csc2cccc(Br)c12 | 1 | -13 | -3 | -1 | 83*
